Measured values from ChEMBL document CHEMBL1926614, “Substituted thiazoles V. synthesis and antitumor activity of novel thiazolo[2,3-b]quinazoline and pyrido[4,3-d]thiazolo[3,2-a]pyrimidine analogues” (2012).

Assays:
Assay type in all cases: functional
UACC-257 = test: Growth inhibition of human UACC257 cells at 10 uM after 48 hrs by coulter counting; conditions: UACC-257, 48 h, read-out: GI
Procedure, shortened: (§1)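 Single-dose screen in the NCI 60 human tumor cell line panel (nine subpanels). Compounds dissolved in DMSO and diluted in phosphate buffered saline, keeping final DMSO below 1%. Added in duplicate wells to cells at 6 × 10⁴ cells/ml. Controls held PBS and DMSO at matching dilutions. Incubated at 37 °C, humidified, 5% CO₂. Reported as percent growth of treated cells.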

UACC-62 = test: Growth inhibition of human UACC62 cells at 10 uM after 48 hrs by coulter counting; conditions: UACC-62, 48 h, read-out: GI; procedure, shortened: as §1
CCRF-CEM = test: Growth inhibition of human CCRF-CEM cells at 10 uM after 48 hrs by coulter counting; conditions: read-out: GI
Procedure, shortened: (§2)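 Single-dose primary screen across the full NCI 60-cell-line panel. Stocks were made in DMSO and diluted in PBS to a final DMSO below 1%. Cultures at 6 × 10⁴ cells/ml were run in duplicate wells alongside PBS/DMSO vehicle controls at 37 °C in humidified 5% CO₂. Data were expressed as percent growth of treated cells.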

HL-60(TB) = test: Growth inhibition of human HL-60(TB) cells at 10 uM after 48 hrs by coulter counting; conditions: HL-60, 48 h, read-out: GI
Procedure, shortened: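 Test compound was dissolved in DMSO and diluted in phosphate-buffered saline to a final DMSO level below 1%. Dilutions were plated in duplicate with cell culture at 6 × 10⁴ cells/ml. Vehicle controls held PBS and DMSO at matching dilutions. Incubation was at 37 °C, humidified, under 5% CO₂. Data were reported as percent growth of treated cells.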

K562 = test: Growth inhibition of human K562 cells at 10 uM after 48 hrs by coulter counting; conditions: K562, 48 h, read-out: GI; procedure, shortened: as §2
MOLT-4 = test: Growth inhibition of human MOLT4 cells at 10 uM after 48 hrs by coulter counting; conditions: MOLT-4, 48 h, read-out: GI; procedure, shortened: as §2
RPMI-8226 = test: Growth inhibition of human RPMI8226 cells at 10 uM after 48 hrs by coulter counting; conditions: RPMI-8226, 48 h, read-out: GI; procedure, shortened: as §2
A549 = test: Growth inhibition of human A549 cells at 10 uM after 48 hrs by coulter counting; conditions: A549, 48 h, read-out: GI; procedure, shortened: as §2
EKVX = test: Growth inhibition of human EKVX cells at 10 uM after 48 hrs by coulter counting; conditions: read-out: GI; procedure, shortened: as §2
NCI-H226 = test: Growth inhibition of human NCI-H226 cells at 10 uM after 48 hrs by coulter counting; conditions: NCI-H226, 48 h, read-out: GI; procedure, shortened: as §2
NCI-H23 = test: Growth inhibition of human NCI-H23 cells at 10 uM after 48 hrs by coulter counting; conditions: NCI-H23, 48 h, read-out: GI; procedure, shortened: as §2
[1] = Growth inhibition of human NCI-322M cells at 10 uM after 48 hrs by coulter counting; conditions: read-out: GI; procedure, shortened: as §2
NCI-H522 = test: Growth inhibition of human NCI-H522 cells at 10 uM after 48 hrs by coulter counting; conditions: NCI-H522, 48 h, read-out: GI; procedure, shortened: as §2
HCT-116 = test: Growth inhibition of human HCT116 cells at 10 uM after 48 hrs by coulter counting; conditions: HCT-116, 48 h, read-out: GI; procedure, shortened: as §2
HCC 2998 = test: Growth inhibition of human HCC2998 cells at 10 uM after 48 hrs by coulter counting; conditions: HCC 2998, 48 h, read-out: GI; procedure, shortened: as §2
HT-29 = test: Growth inhibition of human HT-29 cells at 10 uM after 48 hrs by coulter counting; conditions: HT-29, 48 h, read-out: GI; procedure, shortened: as §2
KM12 = test: Growth inhibition of human KM12 cells at 10 uM after 48 hrs by coulter counting; conditions: KM12, 48 h, read-out: GI; procedure, shortened: as §2
SF-268 = test: Growth inhibition of human SF268 cells at 10 uM after 48 hrs by coulter counting; conditions: SF-268, 48 h, read-out: GI; procedure, shortened: as §2
SF-295 = test: Growth inhibition of human SF295 cells at 10 uM after 48 hrs by coulter counting; conditions: SF-295, 48 h, read-out: GI; procedure, shortened: as §2
SNB-19 = test: Growth inhibition of human SNB19 cells at 10 uM after 48 hrs by coulter counting; conditions: SNB-19, 48 h, read-out: GI; procedure, shortened: as §2
SNB-75 = test: Growth inhibition of human SNB75 cells at 10 uM after 48 hrs by coulter counting; conditions: SNB-75, 48 h, read-out: GI; procedure, shortened: as §2
U-251 = test: Growth inhibition of human U251 cells at 10 uM after 48 hrs by coulter counting; conditions: U-251, 48 h, read-out: GI; procedure, shortened: as §1
LOX IMVI = test: Growth inhibition of human LOXIMVI cells at 10 uM after 48 hrs by coulter counting; conditions: read-out: GI; procedure, shortened: as §2
M14 = test: Growth inhibition of human M14 cells at 10 uM after 48 hrs by coulter counting; conditions: M14, 48 h, read-out: GI; procedure, shortened: as §2
MDA-MB-435 = test: Growth inhibition of human MDA-MB-435 cells at 10 uM after 48 hrs by coulter counting; conditions: MDA-MB-435, 48 h, read-out: GI; procedure, shortened: as §2
SK-MEL-2 = test: Growth inhibition of human SK-MEL-2 cells at 10 uM after 48 hrs by coulter counting; conditions: SK-MEL-2, 48 h, read-out: GI; procedure, shortened: as §2
SK-MEL-28 = test: Growth inhibition of human SK-MEL-28 cells at 10 uM after 48 hrs by coulter counting; conditions: SK-MEL-28, 48 h, read-out: GI; procedure, shortened: as §2
SK-MEL-5 = test: Growth inhibition of human SK-MEL-5 cells at 10 uM after 48 hrs by coulter counting; conditions: SK-MEL-5, 48 h, read-out: GI; procedure, shortened: as §2
IGROV-1 = test: Growth inhibition of human IGROV1 cells at 10 uM after 48 hrs by coulter counting; conditions: IGROV-1, 48 h, read-out: GI; procedure, shortened: as §2
OVCAR-4 = test: Growth inhibition of human OVCAR4 cells at 10 uM after 48 hrs by coulter counting; conditions: OVCAR-4, 48 h, read-out: GI; procedure, shortened: as §2
NCI/ADR-RES = test: Growth inhibition of human NCI/ADR-RES cells at 10 uM after 48 hrs by coulter counting; conditions: read-out: GI; procedure, shortened: as §2
A498 = test: Growth inhibition of human A498 cells at 10 uM after 48 hrs by coulter counting; conditions: A498, 48 h, read-out: GI; procedure, shortened: as §2
ACHN = test: Growth inhibition of human ACHN cells at 10 uM after 48 hrs by coulter counting; conditions: read-out: GI; procedure, shortened: as §2
CAKI-1 = test: Growth inhibition of human Caki1 cells at 10 uM after 48 hrs by coulter counting; conditions: CAKI-1, 48 h, read-out: GI; procedure, shortened: as §2
UO-31 = test: Growth inhibition of human UO31 cells at 10 uM after 48 hrs by coulter counting; conditions: UO-31, 48 h, read-out: GI; procedure, shortened: as §1
DU-145 = test: Growth inhibition of human DU145 cells at 10 uM after 48 hrs by coulter counting; conditions: DU-145, 48 h, read-out: GI; procedure, shortened: as §2
MCF7 = test: Growth inhibition of human MCF7 cells at 10 uM after 48 hrs by coulter counting; conditions: MCF7, 48 h, read-out: GI; procedure, shortened: as §2
BT-549 = test: Growth inhibition of human BT549 cells at 10 uM after 48 hrs by coulter counting; conditions: BT-549, 48 h, read-out: GI; procedure, shortened: as §2
T47D = test: Growth inhibition of human T47D cells at 10 uM after 48 hrs by coulter counting; conditions: read-out: GI; procedure, shortened: as §1

With `COc1cc(/C=C2\CCCC3=C2N=C2SC=C(C)N2C3c2cc(OC)c(OC)c(OC)c2)cc(OC)c1OC` (centres undefined) the inhibition of growth at 10 µM (UACC-257) was greater than 10%, the inhibition of growth at 10 µM (UACC-62) was greater than 10% and the inhibition of growth at 10 µM (CCRF-CEM) was greater than 10%. For the same compound, the inhibition of growth at 10 µM (HL-60(TB)) was greater than 10%, the inhibition of growth at 10 µM (K562) was greater than 10% and the inhibition of growth at 10 µM (MOLT-4) was greater than 10%. The inhibition of growth at 10 µM (RPMI-8226) was greater than 10%, the inhibition of growth at 10 µM (A549) was greater than 10% and the inhibition of growth at 10 µM (EKVX) was greater than 10%. The inhibition of growth at 10 µM (NCI-H226) was greater than 10%, the inhibition of growth at 10 µM (NCI-H23) was greater than 10% and the inhibition of growth at 10 µM [1] was greater than 10%. It also gave an inhibition of growth at 10 µM (NCI-H522) greater than 10%, an inhibition of growth at 10 µM (HCT-116) greater than 10% and an inhibition of growth at 10 µM (HCC 2998) greater than 10%. It also gave an inhibition of growth at 10 µM (HT-29) greater than 10%, an inhibition of growth at 10 µM (KM12) greater than 10% and an inhibition of growth at 10 µM (SF-268) greater than 10%. For the same compound, the inhibition of growth at 10 µM (SF-295) was greater than 10%, the inhibition of growth at 10 µM (SNB-19) was greater than 10% and the inhibition of growth at 10 µM (SNB-75) was greater than 10%. The inhibition of growth at 10 µM (U-251) was greater than 10%, the inhibition of growth at 10 µM (LOX IMVI) was greater than 10% and the inhibition of growth at 10 µM (M14) was greater than 10%. The inhibition of growth at 10 µM (MDA-MB-435) was greater than 10%, the inhibition of growth at 10 µM (SK-MEL-2) was greater than 10% and the inhibition of growth at 10 µM (SK-MEL-28) was greater than 10%. For the same compound, the inhibition of growth at 10 µM (SK-MEL-5) was greater than 10%, the inhibition of growth at 10 µM (IGROV-1) was greater than 10% and the inhibition of growth at 10 µM (OVCAR-4) was greater than 10%. It also gave an inhibition of growth at 10 µM (NCI/ADR-RES) greater than 10%, an inhibition of growth at 10 µM (A498) greater than 10% and an inhibition of growth at 10 µM (ACHN) greater than 10%. The inhibition of growth at 10 µM (CAKI-1) was greater than 10%, the inhibition of growth at 10 µM (UO-31) was 20% and the inhibition of growth at 10 µM (DU-145) was greater than 10%. The inhibition of growth at 10 µM (MCF7) was greater than 10%, the inhibition of growth at 10 µM (BT-549) was greater than 10% and the inhibition of growth at 10 µM (T47D) was greater than 10%.
